Compound activity from PubChem.
Sampled rows, rich in hits. Any-hit rate of the full collection: about 2.2%.
EBV gp42 block: inhibitors of Epstein-Barr virus glycoprotein 42 | Q1HVG2 | Fluorescence polarization binding assay, mP read-out | actives 0.42% (n = 220,000) | inhibition, % (tested at 21.74 µM); in the data active = inhibition above about 50%
Target sequence (Q1HVG2 whole entry, looked up): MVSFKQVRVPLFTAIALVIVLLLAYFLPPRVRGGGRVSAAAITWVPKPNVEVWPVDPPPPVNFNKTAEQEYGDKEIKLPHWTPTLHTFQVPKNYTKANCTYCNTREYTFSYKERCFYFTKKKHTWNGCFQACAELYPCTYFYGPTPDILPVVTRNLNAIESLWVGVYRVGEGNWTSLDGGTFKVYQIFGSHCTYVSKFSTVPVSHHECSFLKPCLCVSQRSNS
RBBP9 inh: inhibitors of human serine hydrolase RBBP9. recombinant RBBP9, FP-Rh probe fluorescence polarization. inhibition, % at 7.94 µM. actives 0.2% (n = 220,000). AID 1515;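 active = inhibition above the campaign mean of all tested compounds plus 3 SD, cut at about 14% in these data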;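 note: plate controls were DMSO wells with RBBP9 for no effect and wells lacking RBBP9 protein for full effect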
Target sequence (O75884 whole entry, looked up): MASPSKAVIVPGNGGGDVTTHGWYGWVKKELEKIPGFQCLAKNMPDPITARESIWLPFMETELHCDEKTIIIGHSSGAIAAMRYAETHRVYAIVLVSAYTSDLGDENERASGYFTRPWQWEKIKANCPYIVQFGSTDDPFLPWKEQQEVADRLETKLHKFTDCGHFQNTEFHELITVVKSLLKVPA
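Measured by – fluorescence polarization · Test system – RBBP9 protein · Input – 2.5 µM RBBP9 dispensing solution, before mixing · Measure – percent inhibition from mP, scaled between DMSO and no-protein wells · Benchmarks – DMSO-treated enzyme wells and wells lacking RBBP9 · Times – preincubation 30 min plus labeling 45 min at 25 °C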
Mcl-1 Bim block: inhibitors of Bim-Mcl-1 interaction, human. actives 0.1% (n = 190,000). Bead-based flow cytometry, Bim peptide-Mcl-1 binding. Q07820. inhibition, % at 10 µM. AID 1009; in the data active = inhibition above about 40%;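 note: 0% = no compound tracer wells and 100% = peptide blocker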
MCL1-BIM inh: disrupts human MCL1 binding to BIM-BH3 peptide; Q07820; GST-MCL1 / FITC-Bim-BH3 fluorescence polarization; inhibition, % at 10.9 µM; actives 0.68% (n = 320,000); AID 2057;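 active = inhibition above the mean inhibition of all tested compounds plus 3 SD, set per campaign, cut at about 40% in these data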;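 note: 0% = DMSO wells and 100% = unlabeled Bim-BH3 peptide control; higher means more loss of mP so more displacement of Bim peptide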
Mcl1-Noxa inh: disrupts binding of human Mcl-1 to Noxa peptide; Q07820; TR-FRET Mcl-1/Noxa peptide binding, 2 h; inhibition, % at 21.7 µM; actives 1.5% (n = 220,000);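 active = compounds that cut the protein-peptide binding signal by more than 50% relative to plate controls in a single-dose test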;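 note: His-tagged Mcl-1 with rhodamine Noxa BH3 peptide and terbium anti-His antibody; 0% = Mcl-1 plus Noxa peptide wells and 100% = peptide-only wells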
Mcl1-Bid inh: Mcl-1/Bid interaction inhibition; TR-FRET Mcl-1/Bid-Dy647 peptide binding, 1536-well; inhibition, % at 21.7 µM; actives 0.97% (n = 220,000);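 active = compounds that cut the binding signal by more than half at the single screening dose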;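 note: His-tagged Mcl-1 with europium anti-His antibody binding Bid BH3 peptide; 0% = Mcl-1 plus peptide wells and 100% = peptide-only wells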
Bcl-xL conf: Bcl-xL (human) inhibition, MCL1 counter-screen confirmation; AID 2166; shares compounds with MCL1-BIM inh; inhibition, % at 10.9 µM; actives 54% (n = 1,700); GST-Bcl-xL / FITC-Bim BH3 peptide FP binding;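 active = inhibition above a cutoff equal to the mean inhibition of all tested compounds plus 3 SD, cut at about 30% in these data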;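 note: 0% = DMSO wells and 100% = unlabeled Bim BH3 control peptide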
Target sequence (Q07817 whole entry, looked up): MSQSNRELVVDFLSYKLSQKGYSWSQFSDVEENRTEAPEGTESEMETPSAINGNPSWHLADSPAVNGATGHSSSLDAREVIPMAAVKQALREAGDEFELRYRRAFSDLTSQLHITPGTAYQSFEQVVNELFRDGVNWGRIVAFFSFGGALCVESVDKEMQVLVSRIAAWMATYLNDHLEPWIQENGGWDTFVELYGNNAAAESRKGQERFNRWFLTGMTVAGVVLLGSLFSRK
MCL1 inh confirm: confirmation of human MCL1 and BIM-BH3 interaction inhibitors; shares compounds with MCL1-BIM inh; GST-MCL1 / FITC-Bim-BH3 fluorescence polarization; inhibition, % at 10.9 µM; actives 61% (n = 1,700);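 active = inhibition above the average of all tested compounds plus 3 SD, cut at about 40% in these data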;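 note: 0% = DMSO wells and 100% = unlabeled Bim-BH3 control peptide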
Numbers without * were called inactive; · = not tested or not shown; ! = not confirmed by another sample.

SMILES	EBV gp42 block	RBBP9 inh	Mcl-1 Bim block	MCL1-BIM inh	Mcl1-Noxa inh	Mcl1-Bid inh	Bcl-xL conf	MCL1 inh confirm
O=C(Nc1ccc(C(=O)N2CCC(N3CCOCC3)CC2)cc1)c1ccc(Br)o1	·	·	·	3	·	·	·	·
Cc1ccccc1OCC(=O)N/N=C/c1ccc([N+](=O)[O-])o1	-10	-7	-2	18	-7	3	·	·
Fc1cccc(/C=N/NC(=S)Nc2ccccc2Cl)c1	-4	-3	-7	-2	12	-22	·	·
O=C(NC(=S)N1CCCCCC1)c1ccc(Cl)cc1Cl	-7	6	-5	43*	-4	-2	11	6
CC1(C)Cc2c(C#N)c(N3CCN(C(=O)c4ccco4)CC3)nc(-c3ccco3)c2CS1	1	2	-1	68*	53*	18	27	49*
COc1ccc2nc(C)cc(N3CCN(c4ccccc4)CC3)c2c1	·	·	·	8	·	·	·	·
CCN(CC)c1ccc(NC(=O)CN2CCN(CC(=O)Nc3ccccc3OC)CC2)cc1	·	·	·	5	·	·	·	·
COc1ccc(C(=O)/C=C/c2ccc(N3CCCCC3)c([N+](=O)[O-])c2)c(OC)c1	8	-10	-2	-9	5	-11	·	·
COc1ccccc1N(C(=O)CNC(=O)c1ccco1)C(C(=O)NCC1CCCO1)c1ccccc1 (configuration not stated)	·	·	·	-5	·	·	·	·
COc1ccccc1C(=O)Nc1ccc2c(c1)nc1n2CCN(C2CCCCC2)C1	·	·	·	4	·	·	·	·
O=C(/C=C/c1ccc(Br)o1)OCc1nc2ccsc2c(=O)[nH]1	·	·	·	49*	·	·	37*	87*
COc1cc2[nH]c(=S)nc(NC3CCCCCC3)c2cc1OC	-10	3	13	23	7	-21	·	·
CCCN1CCN(S(=O)(=O)c2cn(C)nc2C)CC1	·	·	·	84*	·	·	77*	96*
CC(=O)c1cc(-c2ccccc2)n(CC(=O)N2CCC(C)CC2)c1C	1	-5	-1	11	-2	-32	·	·
O=C(O)Cc1ccc(N=Nc2c(O)c(C(=O)O)cc3ccccc23)cc1	-2	2	·	43*	23	-2	37*	70*
CC1(C)CC(NS(=O)(=O)c2ccc(S(N)(=O)=O)cc2)CC(C)(C)N1	·	·	·	118*	·	·	11	4
COc1ccc2c(c1)O/C(=C\c1ccco1)C2=O	-21	3	·	10	7	-21	·	·
O=C(Oc1ccc2c(c1)O/C(=C\c1ccncc1)C2=O)c1ccccc1	-2	5	0	93*	16	19	23	54*
Cc1cccc(OCCCC(=O)NCc2ccco2)c1	-6	4	0	-7	11	-44	·	·
CC(C)c1ccc(C2C3CSCC=C3C(C#N)=C(N)C2(C#N)C#N)cc1 (configuration not stated)	-27	8	-1	-13	14	-28	·	·
COC(=O)c1ccc(N2C(=O)CC(N3CCOCC3)C2=O)cc1 (configuration not stated)	0	-5	-1	0	-15	1	·	·
COc1cccc(/C=C2\SC(=S)N(CCCC(=O)NC3=NCCS3)C2=O)c1	·	·	·	4	·	·	·	·
CC(C(=O)Nc1ccc(N2CCOCC2)cc1)N1C(=O)NC(C)(C)C1=O (configuration not stated)	·	·	·	2	·	·	·	·
O=C(c1ccccc1)c1ccc(O)cc1O	67*	-9	1	154*	7	-39	123*	137*
CCCCNC(=O)c1ccc2nc(-c3ccco3)c(-c3ccco3)nc2c1	10	-5	3	60*	93*	-5	25	35
SMILES	EBV gp42 block	RBBP9 inh	Mcl-1 Bim block	MCL1-BIM inh	Mcl1-Noxa inh	Mcl1-Bid inh	Bcl-xL conf	MCL1 inh confirm
O=C(Nc1nnc(C2CC2)s1)c1ccc(Cl)nc1	·	·	·	178*	·	·	-1	0
CCOc1ccc(S(=O)(=O)Nc2ncn[nH]2)cc1	·	·	·	5	·	·	·	·
CCCCn1c2nc3ccccc3nc2c2c(=O)n(CCC)cnc21	-11	2	0	5	-13	0	·	·
COC(=O)c1c(NC(=O)c2nc3nc(C)cc(C(F)F)n3n2)sc2c1CCC2	-9	-10	0	-2	25	39	·	·
O=C(CCN1C(=O)/C(=C\C=C\c2ccccc2)SC1=S)Nc1ccccc1C(=O)O	·	·	·	43*	·	·	15	12
COc1ccc(N(C(C)=O)C2C=CS(=O)(=O)C2)c(OC)c1 (configuration not stated)	-20	-9	2	6	-22	-19	·	·
O=[N+]([O-])c1cc(CN2CCCC2)c2cccnc2c1O	88*	-7	-3	88*	75*	10	14	94*
CC(/C=C1\SC(=S)N(c2ccc(C(=O)O)cc2)C1=O)=C\c1ccccc1	16	-25	·	48*	84*	21	7	9
COC(=O)CCC(=O)OC1(C)C(=O)C=C2C=C(c3ccsc3)OC=C2C1=O (configuration not stated)	·	·	·	51*	·	·	29	77*
CCCCNCC#CCOc1cc(C)ccc1C(C)C	-3	7	0	-3	23	24	·	·
CN1CCc2c(sc(N)c2C(N)=O)C1	29	-1	0	65*	4	-69	22	7
C=CCOc1ccc(C2OC34CCCCC3C(C#N)(C#N)C2(C#N)C(=N)O4)cc1 (configuration not stated)	-10	4	2	115*	-4	-87	76*	94*
Cc1ccc(SCC(=O)Nc2ccccc2C(=O)O)cc1	-4	0	-3	11	11	8	·	·
Clc1ccccc1-c1ccc(CN2CCN(c3ccccc3)CC2)o1	-4	3	-3	133*	35	-6	13	10
Cc1c(Cl)cccc1Nc1nc(N)nc(CSc2nc3ccccc3s2)n1	0	-13	0	8	10	15	·	·
Cc1ccc(C)c(C(C)NC(=O)CC#N)c1 (configuration not stated)	-9	9	2	42*	4	-36	0	-1
Cc1cc2c(cc1C)NC(c1c(C)n(C)n(-c3ccccc3)c1=O)C1=C(CC(C)(C)CC1=O)N2 (configuration not stated)	85*	0	0	135*	7	-13	8	8
COc1ccc(/C=C/C(=O)NC(=S)Nc2cc3oc4ccccc4c3cc2OC)cc1	-7	-11	-3	8	13	32	·	·
CCCOc1cccc(C2C(C(=O)c3ccco3)=C(O)C(=O)N2c2nnc(C)s2)c1 (configuration not stated)	·	·	·	54*	·	·	56*	72*
CCc1oc2ccccc2c1C(=O)c1cc(Br)c(O)c(Br)c1	-6	-6	-4	62*	33	52*!	4	12
CCN(CC)S(=O)(=O)c1ccc(OC)c(NC(=O)Cc2cccs2)c1	42	-2	-1	40*	56*	-60	22	51*
